Values joined by “and” are separate entries in the source; they are usually repeats but may differ in a detail not shown here. Identical values can stand only once.
Experiments:
A/WSN/33 (H1N1) [1] = assay type: cell-based, influenza A virus
A/WSN/33 (H1N1) [2] = experiment: Time-of-addition experiment in MDCK cells; assay type: cell-based, influenza A virus; conditions: NMS-873 1.8 μM; for antiviral activity when added at 8 h post infection / effect on virus replication when present before or during infection: oseltamivir carboxylate 1 μM
[3] = system: influenza A and B viruses; experiment: Plaque reduction assay, summary over the tested panel of viruses; assay type: cell-based; conditions: Influenza A virus, read-out: EC50 values against these viruses
[4] = system: A/Washington/29/2009 (H1N1); assay type: cell-based, influenza A virus; conditions: NMS-873 1 or 3 μM, oseltamivir carboxylate 1 μM
[5] = system: B/Wisconsin/1/2010 (Yamagata); experiment: Viral titer reduction at high MOI; assay type: cell-based, influenza B virus; conditions: both 12 h p.i. and 24 h p.i., MOI of 1, MDCK
A549 cells = experiment: Cellular cytotoxicity in A549 cells; assay type: cell-based, human; conditions: 3 μM
Method in brief: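 A549 human alveolar epithelial cells were incubated with serial concentrations of the test compound, up to 3 μM, for 24 or 48 h. Cell viability was then measured by neutral red uptake.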

[6] = system: A/WSN/33 (H1N1) viral proteins; assay type: cell-based, influenza A virus
[7] = system: influenza vRNPs (NP) nuclear export; assay type: cell-based, influenza A virus
MDCK cells = MDCK cells treated for 48 h
in vitro = conditions: dog

## CCC(CC)O[C@@H]1C=C(C(=O)O)C[C@H](N)[C@H]1NC(C)=O [Oseltamivir carboxylate]
A/WSN/33 (H1N1) [1]
  reduction of viral titer: 2.1–2.5 log10 units
A/WSN/33 (H1N1) [2]
  antiviral activity when added at 8 h post infection: potent inhibition
  effect on virus replication when present before or during infection: no effect

## Cc1cc(OCc2nnc(SC3CCCC3)n2-c2cccnc2)ccc1-c1ccc(S(C)(=O)=O)cc1 [NMS-873]
[3]
  EC50: 0.028 to 0.056 µM
[4]
  antiviral activity (viral titer): potent antiviral activity
[5]; 1 μM
  reduction of viral titer: more than 1.8 log10 units
[5]; 3 μM
  inhibition of virus (viral titer): completely inhibited
A/WSN/33 (H1N1) [1]
  reduction of viral titer: 1.3–1.4 log10 units and 2.2–3.1 log10 units
A549 cells
  cytotoxicity at highest drug concentration tested: not cytotoxic
A/WSN/33 (H1N1) [2]
  antiviral efficacy when added at 6 h post infection: dramatically decreased
  antiviral activity when added at 8 h post infection: completely abolished
  effect on virus replication when present before or during infection: no antiviral activity was observed
[6]
  levels of other viral proteins PA, PB1, HA and NS1: broadly reduced
  protein expression levels of M1 and NP: significantly reduced
[7]
  NP subcellular localization: NP largely accumulated in the nucleus
  virus entry and NP nuclear import: neither affected the virus entry nor NP nuclear import
MDCK cells
  concentration up to which no cellular cytotoxicity was observed: up to 1.85 μM
In vitro
  CC50: 2.72 ± 0.03 µM

Reference: publication PMC6482079 (European journal of pharmaceutical sciences : official …, 2019)
